Data as given in ChEMBL document CHEMBL4382258, “Design and Optimization of Sulfone Pyrrolidine Sulfonamide Antagonists of Transient Receptor Potential Vanilloid-4 with in Vivo Activity in a Pulmonary Edema Model” (J Med Chem, 2018).

Key:
[1] = AUC (0 to t) in dog at 30 mg/kg, po; format: ADME, organism-based, Canis lupus familiaris; conditions: in vivo
[2] = target: T1, TRPC3/TRPC6 (Homo sapiens, UniProt Q13507+Q9Y210); experiment: Antagonist activity at TRPC3/TRPC6 (unknown origin); format: protein-complex assay
T1 sequence (Q9Y210 whole entry): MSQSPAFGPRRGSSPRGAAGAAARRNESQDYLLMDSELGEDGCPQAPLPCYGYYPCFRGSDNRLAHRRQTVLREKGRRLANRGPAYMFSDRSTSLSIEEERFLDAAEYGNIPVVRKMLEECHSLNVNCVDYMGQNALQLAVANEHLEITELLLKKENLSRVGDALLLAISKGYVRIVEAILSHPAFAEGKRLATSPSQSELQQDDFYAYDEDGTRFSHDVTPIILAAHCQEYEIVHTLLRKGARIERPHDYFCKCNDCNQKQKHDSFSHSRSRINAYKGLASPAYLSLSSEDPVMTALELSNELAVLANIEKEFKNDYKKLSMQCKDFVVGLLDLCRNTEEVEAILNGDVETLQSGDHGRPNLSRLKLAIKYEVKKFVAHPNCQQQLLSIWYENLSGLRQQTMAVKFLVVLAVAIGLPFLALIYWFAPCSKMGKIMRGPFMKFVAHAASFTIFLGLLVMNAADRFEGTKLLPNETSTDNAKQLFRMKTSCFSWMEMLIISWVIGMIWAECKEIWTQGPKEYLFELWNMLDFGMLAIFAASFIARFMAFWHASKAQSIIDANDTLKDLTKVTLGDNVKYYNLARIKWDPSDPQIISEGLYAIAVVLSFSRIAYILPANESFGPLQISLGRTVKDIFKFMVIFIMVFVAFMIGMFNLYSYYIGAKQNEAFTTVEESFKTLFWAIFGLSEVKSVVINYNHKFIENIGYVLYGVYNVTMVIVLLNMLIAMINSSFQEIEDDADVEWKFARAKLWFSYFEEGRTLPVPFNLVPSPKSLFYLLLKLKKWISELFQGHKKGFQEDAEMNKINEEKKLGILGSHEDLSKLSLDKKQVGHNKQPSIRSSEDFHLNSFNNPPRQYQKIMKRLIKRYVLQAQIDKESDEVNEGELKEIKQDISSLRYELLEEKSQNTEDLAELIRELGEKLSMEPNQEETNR
T1 sequence (Q13507 whole entry): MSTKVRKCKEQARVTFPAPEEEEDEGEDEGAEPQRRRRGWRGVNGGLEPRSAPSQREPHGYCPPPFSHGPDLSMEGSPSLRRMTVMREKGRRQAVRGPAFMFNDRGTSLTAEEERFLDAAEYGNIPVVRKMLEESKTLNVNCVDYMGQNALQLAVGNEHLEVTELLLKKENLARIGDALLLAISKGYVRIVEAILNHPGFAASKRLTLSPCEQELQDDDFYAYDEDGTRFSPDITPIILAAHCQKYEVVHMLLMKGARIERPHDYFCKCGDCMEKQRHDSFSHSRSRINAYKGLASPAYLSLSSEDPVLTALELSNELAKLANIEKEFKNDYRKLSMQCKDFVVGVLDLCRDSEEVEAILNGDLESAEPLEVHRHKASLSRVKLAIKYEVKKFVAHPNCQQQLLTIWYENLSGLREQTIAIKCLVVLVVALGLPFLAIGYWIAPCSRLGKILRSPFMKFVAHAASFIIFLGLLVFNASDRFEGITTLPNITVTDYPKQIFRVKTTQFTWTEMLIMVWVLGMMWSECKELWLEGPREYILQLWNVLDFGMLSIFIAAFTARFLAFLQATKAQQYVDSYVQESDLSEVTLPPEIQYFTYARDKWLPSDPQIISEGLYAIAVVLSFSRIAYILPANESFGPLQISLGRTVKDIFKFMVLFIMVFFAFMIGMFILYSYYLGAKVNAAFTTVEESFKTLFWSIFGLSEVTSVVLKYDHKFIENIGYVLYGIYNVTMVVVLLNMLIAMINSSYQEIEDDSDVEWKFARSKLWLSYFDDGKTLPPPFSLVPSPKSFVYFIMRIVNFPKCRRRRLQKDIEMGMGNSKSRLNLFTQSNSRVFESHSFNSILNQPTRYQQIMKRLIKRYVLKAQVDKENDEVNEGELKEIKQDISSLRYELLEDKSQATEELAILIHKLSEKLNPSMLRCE

[3] = Plasma concentration in Sprague-Dawley rat heart failure-induced pulmonary edema model at 0.02 ug/kg, iv bolus loading dose followed by 0.3 ug/kg/min, iv continuous infusion dose for 60 mins; format: ADME, organism-based; conditions: 2e-05 mg/kg
[4] = Clearance adjusted for unbound fraction in Sprague-Dawley rat at 1 mg/kg, iv administered as 30 mins infusion by LC/MS/MS analysis; format: ADME, organism-based; conditions: in vivo, 0.5 h
[5] = Fraction unbound in Sprague-Dawley rat heart failure-induced pulmonary edema model at 0.02 to 0.21 ug/kg, iv bolus loading dose followed by 0.3 to 2.3 ug/kg/min, iv continuous infusion dose for 60 mins; format: ADME, organism-based; conditions: in vivo
[6] = target: Transient receptor potential cation channel subfamily V member 4 (Homo sapiens, UniProt Q9HBA0); experiment: Antagonist activity at human TRPV4 expressed in BHK/AC9 cells assessed as inhibition of GSK634775-induced […] pre-incubated for 10 mins followed by agonist addition by Fluo-4-AM dye-based FLIPR assay; format: cell-based
[7] = target: Transient receptor potential cation channel subfamily A member 1 (Homo sapiens, UniProt O75762); experiment: Antagonist activity at TRPA1 (unknown origin)
[8] = tested on: Rattus norvegicus; experiment: Reversal of heart failure-induced pulmonary edema in Sprague-Dawley rat assessed as inhibition of GSK1016790A-induced increase in lung wet weight to body weight ratio at 0.21 ug/kg, iv bolus loading dose followed by 2.3 ug/kg/min, iv continuous infusion dose for 60 mins prior to agonist administration relative to control; format: functional
In short: (§1)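 Rats given vehicle or antagonist by i.v. infusion, then agonist GSK1016790A i.v. at 10 µg/kg/min for 10 min (100 µg/kg total). Edema scored as wet lung weight/body weight ratio against naïve animals; inhibition computed from the agonist response; mean ± SEM.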

[9] = Volume of distribution at steady state in Sprague-Dawley rat at 1 mg/kg, iv or 2 mg/kg, po by LC/MS/MS analysis; format: ADME, organism-based; conditions: in vivo, read-out: Vdss
[10] = target: Cytochrome P450 3A4 (Homo sapiens, UniProt P08684); experiment: Time dependent inhibition of CYP3A4 (unknown origin) up to 100 uM preincubated up to 15 mins followed by 7-benzyloxy-trifluoromethylcoumarin substrate and NADPH addition by fluorescence assay; format: ADME
[11] = target: Transient receptor potential cation channel subfamily M member 8 (Homo sapiens, UniProt Q7Z2W7); experiment: Antagonist activity at TRPM8 (unknown origin)
[12] = tested on: Rattus norvegicus; experiment: Reversal of heart failure-induced pulmonary edema in Sprague-Dawley rat assessed as inhibition of GSK1016790A-induced increase in lung wet weight to body weight ratio at 0.02 to 0.21 ug/kg, iv bolus loading dose followed by 0.3 to 2.3 ug/kg/min, iv continuous infusion dose for 60 mins prior to agonist administration; format: functional, organism-based; in short: as §1
[13] = AUC (0 to t) in rat at 98 mg/kg, po; format: ADME, organism-based; conditions: in vivo
[14] = Dose normalized AUC (0 to t) in dog at 0.9 mg/kg, po; format: ADME, organism-based, Canis lupus familiaris; conditions: in vivo
[15] = Dose normalized AUC (0 to t) in dog at 30 mg/kg, po; format: ADME, organism-based, Canis lupus familiaris; conditions: in vivo

Chain of Cytochrome P450 3A4 (P08684 whole entry): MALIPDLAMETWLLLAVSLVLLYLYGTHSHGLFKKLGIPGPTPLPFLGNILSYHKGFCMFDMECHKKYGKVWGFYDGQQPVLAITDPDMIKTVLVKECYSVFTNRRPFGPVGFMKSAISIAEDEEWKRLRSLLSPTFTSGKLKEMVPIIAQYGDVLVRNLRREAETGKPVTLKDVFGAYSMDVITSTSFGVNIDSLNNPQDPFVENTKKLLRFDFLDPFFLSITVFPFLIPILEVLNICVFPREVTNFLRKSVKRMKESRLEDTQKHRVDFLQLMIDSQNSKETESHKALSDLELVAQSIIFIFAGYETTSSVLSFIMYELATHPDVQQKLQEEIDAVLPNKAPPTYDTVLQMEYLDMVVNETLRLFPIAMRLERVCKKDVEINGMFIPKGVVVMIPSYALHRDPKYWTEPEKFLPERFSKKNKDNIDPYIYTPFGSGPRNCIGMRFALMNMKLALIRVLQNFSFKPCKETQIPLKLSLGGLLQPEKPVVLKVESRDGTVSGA
Chain of Transient receptor potential cation channel subfamily A member 1 (O75762 whole entry, the tested form may be a part): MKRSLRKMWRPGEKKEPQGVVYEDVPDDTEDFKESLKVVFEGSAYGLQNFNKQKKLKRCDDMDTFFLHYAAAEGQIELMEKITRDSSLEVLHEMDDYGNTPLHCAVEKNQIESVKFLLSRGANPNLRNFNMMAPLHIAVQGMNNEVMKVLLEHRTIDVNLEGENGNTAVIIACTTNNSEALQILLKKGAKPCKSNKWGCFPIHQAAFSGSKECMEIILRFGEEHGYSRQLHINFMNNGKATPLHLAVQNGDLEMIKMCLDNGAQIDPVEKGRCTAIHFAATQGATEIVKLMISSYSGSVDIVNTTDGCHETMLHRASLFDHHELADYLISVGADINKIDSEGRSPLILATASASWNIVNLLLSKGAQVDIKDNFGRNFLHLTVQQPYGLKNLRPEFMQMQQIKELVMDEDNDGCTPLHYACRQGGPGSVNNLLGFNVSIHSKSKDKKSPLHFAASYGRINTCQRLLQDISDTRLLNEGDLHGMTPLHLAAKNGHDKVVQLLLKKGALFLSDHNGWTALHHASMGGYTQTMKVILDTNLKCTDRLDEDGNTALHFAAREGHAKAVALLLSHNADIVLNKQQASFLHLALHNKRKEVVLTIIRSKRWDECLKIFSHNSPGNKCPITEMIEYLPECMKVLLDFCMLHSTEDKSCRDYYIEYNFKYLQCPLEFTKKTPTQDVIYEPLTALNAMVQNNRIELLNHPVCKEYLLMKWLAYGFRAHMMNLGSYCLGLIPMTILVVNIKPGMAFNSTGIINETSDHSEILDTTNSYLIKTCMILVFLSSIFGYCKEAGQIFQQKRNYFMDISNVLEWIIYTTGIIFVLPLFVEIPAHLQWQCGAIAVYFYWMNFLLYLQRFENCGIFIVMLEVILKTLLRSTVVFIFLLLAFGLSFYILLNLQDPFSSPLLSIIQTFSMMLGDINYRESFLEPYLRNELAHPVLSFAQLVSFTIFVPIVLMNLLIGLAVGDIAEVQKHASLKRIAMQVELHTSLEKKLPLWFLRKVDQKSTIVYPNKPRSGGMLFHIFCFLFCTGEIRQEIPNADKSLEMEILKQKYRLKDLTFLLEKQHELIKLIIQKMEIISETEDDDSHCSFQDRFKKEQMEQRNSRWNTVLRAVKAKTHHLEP
Chain of Transient receptor potential cation channel subfamily M member 8 (Q7Z2W7 whole entry, the tested form may be a part): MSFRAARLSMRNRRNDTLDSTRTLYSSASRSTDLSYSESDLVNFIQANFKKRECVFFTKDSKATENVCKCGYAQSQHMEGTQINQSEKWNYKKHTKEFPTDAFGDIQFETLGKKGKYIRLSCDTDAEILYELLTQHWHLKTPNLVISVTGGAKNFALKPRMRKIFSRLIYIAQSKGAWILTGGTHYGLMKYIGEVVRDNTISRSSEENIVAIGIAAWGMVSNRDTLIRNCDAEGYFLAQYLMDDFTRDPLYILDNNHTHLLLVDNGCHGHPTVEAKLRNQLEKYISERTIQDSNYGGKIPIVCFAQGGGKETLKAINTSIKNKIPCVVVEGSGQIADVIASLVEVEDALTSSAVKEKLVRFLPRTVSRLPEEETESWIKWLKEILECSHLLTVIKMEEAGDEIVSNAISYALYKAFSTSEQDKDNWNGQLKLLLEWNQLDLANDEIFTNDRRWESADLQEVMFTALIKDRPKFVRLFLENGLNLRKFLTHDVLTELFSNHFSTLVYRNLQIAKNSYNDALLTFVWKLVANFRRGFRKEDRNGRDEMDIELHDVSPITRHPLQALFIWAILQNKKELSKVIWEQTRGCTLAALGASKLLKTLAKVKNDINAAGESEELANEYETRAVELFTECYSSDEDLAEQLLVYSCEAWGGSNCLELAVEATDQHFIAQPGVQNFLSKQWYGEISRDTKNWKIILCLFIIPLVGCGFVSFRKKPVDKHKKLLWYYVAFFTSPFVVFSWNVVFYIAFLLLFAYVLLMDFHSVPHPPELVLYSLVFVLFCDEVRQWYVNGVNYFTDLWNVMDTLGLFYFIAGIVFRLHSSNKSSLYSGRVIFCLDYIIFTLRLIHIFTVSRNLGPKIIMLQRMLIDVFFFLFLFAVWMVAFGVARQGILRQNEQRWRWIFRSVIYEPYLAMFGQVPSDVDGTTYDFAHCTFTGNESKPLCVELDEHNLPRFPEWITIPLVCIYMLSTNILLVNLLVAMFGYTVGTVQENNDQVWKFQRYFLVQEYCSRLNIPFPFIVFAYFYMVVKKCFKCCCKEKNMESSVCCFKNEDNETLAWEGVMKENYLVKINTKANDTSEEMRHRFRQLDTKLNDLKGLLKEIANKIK
Chain of Transient receptor potential cation channel subfamily V member 4 (Q9HBA0 whole entry): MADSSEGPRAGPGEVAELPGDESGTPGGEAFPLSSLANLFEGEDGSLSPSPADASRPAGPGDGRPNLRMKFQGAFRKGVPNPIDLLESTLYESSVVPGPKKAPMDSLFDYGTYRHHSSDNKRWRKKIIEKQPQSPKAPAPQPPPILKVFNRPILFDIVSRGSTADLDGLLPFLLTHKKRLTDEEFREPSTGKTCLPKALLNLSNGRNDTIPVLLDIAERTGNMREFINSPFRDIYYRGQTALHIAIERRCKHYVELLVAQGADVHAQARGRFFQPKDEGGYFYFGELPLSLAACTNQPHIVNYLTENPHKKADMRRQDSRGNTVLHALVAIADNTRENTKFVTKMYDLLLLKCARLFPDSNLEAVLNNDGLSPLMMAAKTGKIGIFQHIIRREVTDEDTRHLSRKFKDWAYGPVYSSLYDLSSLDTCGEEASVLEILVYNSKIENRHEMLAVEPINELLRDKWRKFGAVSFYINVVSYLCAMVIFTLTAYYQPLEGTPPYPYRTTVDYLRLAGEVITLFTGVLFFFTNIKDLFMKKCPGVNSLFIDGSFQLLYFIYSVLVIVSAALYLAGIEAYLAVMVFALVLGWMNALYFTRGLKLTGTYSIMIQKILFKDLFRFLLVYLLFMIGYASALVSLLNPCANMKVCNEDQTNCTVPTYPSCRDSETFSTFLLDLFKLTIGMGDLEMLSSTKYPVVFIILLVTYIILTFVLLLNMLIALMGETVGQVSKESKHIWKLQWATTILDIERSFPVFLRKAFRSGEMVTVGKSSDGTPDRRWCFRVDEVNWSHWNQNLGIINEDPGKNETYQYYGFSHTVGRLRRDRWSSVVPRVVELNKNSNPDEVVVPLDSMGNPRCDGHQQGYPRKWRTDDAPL

- AUC(0-t) [1]: 90000 ng·h/mL
- IC50 [2]: > 30000 nM
- concentration at 1 h [3]: 14 nM
- CL free [4]: 12 mL/min/kg
- fraction unbound at 1 h [5]: 0.042
- IC50 [6]: 3.2 nM
- IC50 [7]: > 30000 nM
- Vd [9]: 4.5 L/kg
- TDI [10]: Not Active
- IC50 [11]: > 30000 nM
- AUC(0-t) [13]: 40000 ng·h/mL
- AUCt/dose [14]: 2.9 kg·h/L
- AUCt/dose [15]: 3 kg·h/L
Compound: N#Cc1ccc(S(=O)(=O)N2C[C@H](S(=O)(=O)c3ccc(Cl)cc3)[C@](O)(CO)C2)c(Cl)c1
- inhibition (INH) [8]: 99%
- fIC50 [12]: 0.3 nM
- IC50 ([12]; Rattus norvegicus, Sprague-Dawley): 33 nM
